For four compounds, MIC results are on record in ChEMBL document CHEMBL1649253, “New approach for drug susceptibility testing: monitoring the stress response of mycobacteria” (2009).

Each structure is given as a SMILES string. ≈ marks a conversion by molar mass, not a printed value.

What all share (assay type): functional
Assay [1] concerns Mycobacterium tuberculosis. Nature of the assay: Antibacterial activity against rifampin-resistant Mycobacterium tuberculosis H37Ra. Put shortly: (§1)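 Broth microdilution in supplemented 7H9 (complete) medium with twofold drug dilutions. Inoculum 10^6 CFU/ml from cultures grown at 37°C to mid- or late-log phase. Incubated 21 days at 37°C, then turbidity inspected by eye against drug-free controls. MIC is the lowest concentration with no visible growth.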

Assay [2] deals with Mycobacterium tuberculosis. Nature of the assay: Antibacterial activity against isoniazid-resistant Mycobacterium tuberculosis H37Ra. A digest of the protocol:
as §1

Assay [3] deals with Mycobacterium tuberculosis. Nature of the assay: Antibacterial activity against ethambutol-resistant Mycobacterium tuberculosis H37Ra. A digest of the protocol: as §1
Assay [4] deals with Mycobacterium tuberculosis. Nature of the assay: Antibacterial activity against pyrazinamide-resistant Mycobacterium tuberculosis H37Ra. A digest of the protocol:
as §1

For the compound `CC[C@@H](CO)NCCN[C@@H](CC)CO` [ETHAMBUTOL], the MIC (commonly the least concentration at which growth counts as inhibited) is 5 µg/mL (≈ 24.5 µM) in assay [1], 5 µg/mL (≈ 24.5 µM) in assay [2], over 400 µg/mL in assay [3] and 5 µg/mL (≈ 24.5 µM) in assay [4].

For the compound `CO[C@H]1/C=C/O[C@@]2(C)Oc3c(C)c(O)c4c(O)c(c(/C=N/N5CCN(C)CC5)c(O)c4c3C2=O)NC(=O)/C(C)=C\C=C\[C@H](C)[C@H](O)[C@@H](C)[C@@H](O)[C@@H](C)[C@H](OC(C)=O)[C@@H]1C` [RIFAMPIN], the MIC turned out to be 16 µg/mL (≈ 19.4 µM) in assay [1], 0.2 µg/mL (≈ 0.243 µM) in assay [2], 0.2 µg/mL (≈ 0.243 µM) in assay [3] and 0.2 µg/mL (≈ 0.243 µM) in assay [4].

Turning to `NC(=O)c1cnccn1` [PYRAZINAMIDE], the minimum inhibitory concentration (MIC) in assay [1] was 50 µg/mL (≈ 406 µM); in assay [2], 50 µg/mL (≈ 406 µM); in assay [3], 50 µg/mL (≈ 406 µM); in assay [4], over 4000 µg/mL.

Regarding `NNC(=O)c1ccncc1` [ISONIAZID], the MIC in assay [1] was 0.2 µg/mL (≈ 1.46 µM); in assay [2], over 16 µg/mL; in assay [3], 0.2 µg/mL (≈ 1.46 µM); in assay [4], 0.2 µg/mL (≈ 1.46 µM).
